Measurements taken from paper PMC2736393 (Biochemistry, 2009).
Where a chain is given by its changes, count along the chain named. Names and notes keep the numbering of the source. One block for each molecule: values may come before it. No end group written: not given here.

Assays:
[1] = Circular dichroism of GRK2 peptides; type: physicochemical; conditions: 16 µM peptide in PBS pH 7.0, 4°C
How it was run: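 Far-UV CD spectra recorded at 4°C over 200–280 nm in a 1.0 cm pathlength cuvette (1 nm/min, 4 s response, 1 nm bandwidth). Test peptide was diluted to 16 µM in PBS pH 7.0 with varying trifluoroethanol. Observed ellipticity was converted to molar ellipticity using mean residue weight, path length and concentration. Relative helix content was deduced from these spectra.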

[2] = biological target: T1, GRK2 (rhodopsin substrate) (Bos taurus, UniProt P21146); assay: Inhibition of GRK2 phosphorylation of Rho* by GRK peptides; type: biochemical; conditions: 1-15 µM rhodopsin, 60 µM peptide; 3 independent experiments
T1 sequence (P21146 1-689): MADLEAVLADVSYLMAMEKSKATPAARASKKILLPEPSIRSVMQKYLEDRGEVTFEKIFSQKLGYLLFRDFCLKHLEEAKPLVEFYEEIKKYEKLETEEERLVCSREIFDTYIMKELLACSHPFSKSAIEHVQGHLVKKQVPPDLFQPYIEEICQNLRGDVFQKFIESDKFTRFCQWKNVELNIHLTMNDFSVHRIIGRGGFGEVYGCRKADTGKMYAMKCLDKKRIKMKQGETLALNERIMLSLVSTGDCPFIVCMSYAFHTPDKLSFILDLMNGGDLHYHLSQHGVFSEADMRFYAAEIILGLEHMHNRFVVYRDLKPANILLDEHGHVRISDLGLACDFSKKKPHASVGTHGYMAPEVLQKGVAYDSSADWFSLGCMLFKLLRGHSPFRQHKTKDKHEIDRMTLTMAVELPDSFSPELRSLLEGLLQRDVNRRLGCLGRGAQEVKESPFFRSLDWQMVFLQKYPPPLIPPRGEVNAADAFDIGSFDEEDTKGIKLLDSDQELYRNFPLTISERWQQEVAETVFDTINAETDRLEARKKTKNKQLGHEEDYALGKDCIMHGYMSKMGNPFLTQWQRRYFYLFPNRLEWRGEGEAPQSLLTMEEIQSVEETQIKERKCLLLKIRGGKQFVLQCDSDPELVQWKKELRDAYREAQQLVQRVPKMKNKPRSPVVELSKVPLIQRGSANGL
How it was run: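 Sf9-expressed, purified GRK2 (20 nM) phosphorylated 1–15 µM light-activated rhodopsin with or without 60 µM test peptide. Products were resolved by SDS-PAGE and autoradiographed, then bands were excised and scintillation-counted. Values are mean ± SD from three experiments.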

GRK2 (β2AR substrate) = biological target: T2, GRK2 (β2AR substrate) (Bos taurus, UniProt P21146); assay: Inhibition of GRK2 phosphorylation of β2AR by GRK peptides; type: biochemical
T2 sequence (P21146 1-689): T1 sequence (P21146 1-689)

[3] = biological target: T1, GRK2 (rhodopsin substrate); conditions: cited from earlier work
GPCR = conditions: cited from earlier work
rhodopsin (Rho*) = assay: Phosphorylation of light-activated rhodopsin; type: biochemical; conditions: COS-1 lysates, 2-20 min, 30°C; autoradiography (Fig. 1B)
[4] = system: β2-adrenergic receptor (β2AR); assay: Phosphorylation of purified β2AR by purified GRK2 mutants; type: biochemical, human; conditions: 50 nM β2AR in mixed micelles, 20 nM GRK2, 10 µM isoproterenol, 0.2 mM ATP, 30°C; 3 experiments

helix formation ([1]; in solution without TFE (0% TFE)): minimal helical formation in solution
helix formation ([1]; in the presence of TFE (25-50%)): no helix formation was observed
Molecule: MADLEAPLADVYSL [Pro peptide]

decrease in β2AR phosphorylation activity vs wild-type GRK2 [4]: ~ 60%
B2: D3K: GRK2 amino terminal point mutant, Asp-3 to lysine (protein)
chain: T1 sequence (P21146 1-689) with D3K
ability to phosphorylate Rho* (rhodopsin (Rho*)): completely defective in their ability to phosphorylate Rho*

decrease in β2AR phosphorylation activity vs wild-type GRK2 [4]: 90–95%
B4: D10A: GRK2 amino terminal point mutant (protein)
chain: T1 sequence (P21146 1-689) with D10A
ability to phosphorylate Rho* (rhodopsin (Rho*)): completely defective in their ability to phosphorylate Rho*

The remaining lines, values behind:

Molecule: MADLEAVLADVYSL [GRK2 peptide]
Km change [2]: no change in the Km
IC50 (GRK2 (β2AR substrate)): ~50 µM

Molecule: MELENIVANTLLK [GRK5 peptide, reference compound]
effect on GRK2-mediated phosphorylation of rhodopsin [3]: no effect
effect on GRK2-mediated β2AR phosphorylation (GRK2 (β2AR substrate); 200 µM peptide, 3 experiments (Fig. 4E)): no significant effect

B1: V477D: mutation in the AGC kinase C-tail of GRK2, literature (protein, UniProt P25098 1-689, looked up, variant V477D)
Beta-adrenergic receptor …: MADLEAVLADVSYLMAMEKSKATPAARASKKILLPEPSIRSVMQKYLEDRGEVTFEKIFSQKLGYLLFRDFCLNHLEEARPLVEFYEEIKKYEKLETEEERVARSREIFDSYIMKELLACSHPFSKSATEHVQGHLGKKQVPPDLFQPYIEEICQNLRGDVFQKFIESDKFTRFCQWKNVELNIHLTMNDFSVHRIIGRGGFGEVYGCRKADTGKMYAMKCLDKKRIKMKQGETLALNERIMLSLVSTGDCPFIVCMSYAFHTPDKLSFILDLMNGGDLHYHLSQHGVFSEADMRFYAAEIILGLEHMHNRFVVYRDLKPANILLDEHGHVRISDLGLACDFSKKKPHASVGTHGYMAPEVLQKGVAYDSSADWFSLGCMLFKLLRGHSPFRQHKTKDKHEIDRMTLTMAVELPDSFSPELRSLLEGLLQRDVNRRLGCLGRGAQEVKESPFFRSLDWQMVFLQKYPPPLIPPRGEDNAADAFDIGSFDEEDTKGIKLLDSDQELYRNFPLTISERWQQEVAETVFDTINAETDRLEARKKAKNKQLGHEEDYALGKDCIMHGYMSKMGNPFLTQWQRRYFYLFPNRLEWRGEGEAPQSLLTMEEIQSVEETQIKERKCLLLKIRGGKQFILQCDSDPELVQWKKELRDAYREAQQLVQRVPKMKNKPRSPVVELSKVPLVQRGSANGL
receptor phosphorylation and receptor-mediated activation (GPCR; GRK2 AGC kinase C-tail mutation): defective in receptor phosphorylation and receptor-mediated activation
activity against non-receptor substrates (GPCR): reduced activity against non-receptor substrates

B3: L4A: GRK2 amino terminal point mutant, Leu-4 to alanine (protein)
chain: T1 sequence (P21146 1-689) with L4A
decrease in β2AR phosphorylation activity vs wild-type GRK2 [4]: 90–95%
